Data as given in ChEMBL document CHEMBL1140385, “Synthesis and antibacterial activity of 3-substituted-6-(3-ethyl-4-methylanilino)uracils” (J Med Chem, 2005).
Converted amounts (≈) assume the structure as drawn.

What was measured:
[1] = test system: Bacillus subtilis; test: In vitro minimum inhibitory concentration against Bacillus subtilis upon incubation at 37 degree C for 16 to 24 h; format: functional
[2] = test system: Enterococcus faecium; test: In vitro minimum inhibitory concentration against Enterococcus fecium upon incubation at 37 degree C for 16 to 24 hr by dissolving in DMSO (1%); format: functional
Method in brief: (§1)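 Broth microdilution (modified NCCLS M7-A4). Enterococci grown to log phase in brain-heart infusion broth, seeded at (3-7) × 10⁵ CFU/mL. Compounds 2-fold diluted from DMSO stocks, 20 to 1.25 µg/mL, final 1% DMSO, in duplicate. Incubated 37 °C, 16-24 h, with shaking. OD600 read.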

[3] = test system: Enterococcus faecalis; test: In vitro minimum inhibitory concentration against Enterococcus faecalis upon incubation at 37 degree C for 16 to 24 hr by dissolving in DMSO (1%); format: functional
Method in brief: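 Log-phase E. faecalis was grown in brain-heart infusion broth and seeded at (3-7) × 10^5 CFU/mL. Duplicate 2-fold dilutions ran from 20 to 1.25 µg/mL, final 1% DMSO. After 16-24 h at 37 °C with shaking, OD600 was read.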

[4] = test system: Staphylococcus aureus; test: In vitro minimum inhibitory concentration against Staphylococcus aureus upon incubation at 37 degree C for 16 to 24 hr by dissolving in DMSO (1%); format: functional
[5] = test system: Staphylococcus aureus; test: In vitro minimum inhibitory concentration against Staphylococcus aureus (Smith) upon incubation at 37 degree C for 16 to 24 hr by dissolving in DMSO (1%); format: functional
[6] = test system: Enterococcus faecium; test: In vitro minimum inhibitory concentration against Vancomycin resistant Enterococci faecium upon incubation at 37 degree C for 16 to 24 hr by dissolving in DMSO (1%); format: functional; method in brief: as §1
[7] = test system: Staphylococcus aureus; test: In vitro minimum inhibitory concentration against Methicillin-resistant Staphylococcus aureus upon incubation at 37 degree C for 16 to 24 hr by dissolving in DMSO (1%); format: functional
Method in brief: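 Broth microdilution (modified NCCLS M7-A4). Staphylococci grown to log phase in Luria broth, seeded at (3-7) × 10⁵ CFU/mL. Compounds 2-fold diluted from DMSO stocks, 20 to 1.25 µg/mL, final 1% DMSO, in duplicate. Incubated 37 °C, 16-24 h, with shaking. OD600 read.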

[8] = test system: Staphylococcus aureus; test: Serum effect on MIC against Staphylococcus aureus (Smith) as ratio of MIC value in presence and absence of 50% fetal calf serum; format: functional
Method in brief: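 Broth microdilution MIC was repeated with 50% fetal calf serum added to the growth medium (LB for S. aureus, brain-heart infusion broth for E. faecalis). The inoculum was (3-7) × 10^5 CFU/mL in 1% DMSO, incubated at 37 °C for 16-24 h, and read by OD600. The serum effect is the MIC with serum relative to the MIC without serum.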

[9] = molecular target: DNA polymerase III PolC-type (Bacillus subtilis (strain 168), UniProt P13267); test: Inhibitory concentration against Bacillus subtilis DNA polymerase IIIC using [3H]dTMP 250 pM (30 degree C for 10 min)
Method in brief: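 Homogeneous recombinant B. subtilis pol IIIC, 0.025-0.06 units, acted on activated calf thymus DNA with Mg2+, DTT, glycerol, dATP, dCTP, dTTP and [3H]dTTP, without dGTP. Compounds were serially diluted from DMSO. Reactions ran 10 min at 30 °C, were stopped with TCA-pyrophosphate, and the filter-collected precipitate was scintillation counted. Apparent Ki was read directly from this truncated assay; average standard deviation ±44%.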

Chain of DNA polymerase III PolC-type (P13267 whole entry, the tested form may be a part): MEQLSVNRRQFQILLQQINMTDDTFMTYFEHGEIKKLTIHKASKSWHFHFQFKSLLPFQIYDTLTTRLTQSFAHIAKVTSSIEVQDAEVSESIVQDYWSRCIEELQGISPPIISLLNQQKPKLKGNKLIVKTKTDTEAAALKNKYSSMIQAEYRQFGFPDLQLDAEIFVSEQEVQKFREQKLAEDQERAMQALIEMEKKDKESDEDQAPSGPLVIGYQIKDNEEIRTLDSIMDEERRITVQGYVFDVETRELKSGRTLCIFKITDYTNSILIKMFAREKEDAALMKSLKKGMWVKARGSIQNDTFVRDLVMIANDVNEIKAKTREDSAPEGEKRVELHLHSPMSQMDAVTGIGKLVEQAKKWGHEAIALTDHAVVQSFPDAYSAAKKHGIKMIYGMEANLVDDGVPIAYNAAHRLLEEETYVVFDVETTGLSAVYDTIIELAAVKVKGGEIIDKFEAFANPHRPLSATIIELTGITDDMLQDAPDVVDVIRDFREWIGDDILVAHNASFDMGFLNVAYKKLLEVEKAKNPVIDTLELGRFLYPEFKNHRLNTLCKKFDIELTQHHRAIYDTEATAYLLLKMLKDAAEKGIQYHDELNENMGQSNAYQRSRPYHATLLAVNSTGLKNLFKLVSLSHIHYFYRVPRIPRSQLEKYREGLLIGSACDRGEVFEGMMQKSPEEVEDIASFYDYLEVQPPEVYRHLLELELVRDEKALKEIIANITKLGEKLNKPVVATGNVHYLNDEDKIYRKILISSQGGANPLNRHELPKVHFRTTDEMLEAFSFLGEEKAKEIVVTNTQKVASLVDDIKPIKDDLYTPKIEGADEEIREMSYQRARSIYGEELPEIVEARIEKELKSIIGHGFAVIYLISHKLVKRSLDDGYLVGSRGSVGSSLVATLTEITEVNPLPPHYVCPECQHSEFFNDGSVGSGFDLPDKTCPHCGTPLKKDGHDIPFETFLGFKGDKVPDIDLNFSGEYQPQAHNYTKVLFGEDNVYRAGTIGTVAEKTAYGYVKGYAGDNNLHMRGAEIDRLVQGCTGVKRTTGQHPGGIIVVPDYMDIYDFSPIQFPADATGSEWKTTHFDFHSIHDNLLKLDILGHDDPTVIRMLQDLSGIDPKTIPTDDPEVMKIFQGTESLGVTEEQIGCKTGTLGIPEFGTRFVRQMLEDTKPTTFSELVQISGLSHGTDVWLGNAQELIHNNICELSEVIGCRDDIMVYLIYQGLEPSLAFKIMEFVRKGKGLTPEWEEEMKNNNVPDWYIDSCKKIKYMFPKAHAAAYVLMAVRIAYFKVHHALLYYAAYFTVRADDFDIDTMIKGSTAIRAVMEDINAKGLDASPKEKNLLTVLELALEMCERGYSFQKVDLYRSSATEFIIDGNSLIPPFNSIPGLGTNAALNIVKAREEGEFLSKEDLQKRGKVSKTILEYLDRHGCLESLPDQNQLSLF

Compound	MIC [1] [µg/mL]	MIC [2] [µg/mL]	MIC [3] [µg/mL]	MIC [4] [µg/mL]	MIC [5] [µg/mL]	MIC [6] [µg/mL]	MIC [7] [µg/mL]	MIC+/MIC- [8]	Ki [9] [nM]
CCc1cc(Nc2cc(=O)n(C/C=C/CO)c(=O)[nH]2)ccc1C	1.25 (≈ 3.96 µM)	2.5 (≈ 7.93 µM)	5 (≈ 15.9 µM)	10 (≈ 31.7 µM)	5 (≈ 15.9 µM)	2.5 (≈ 7.93 µM)	5 (≈ 15.9 µM)	4.8	–
CCc1cc(Nc2cc(=O)n(CCCCCOC(C)=O)c(=O)[nH]2)ccc1C	0.625 (≈ 1.67 µM)	3.75 (≈ 10 µM)	5 (≈ 13.4 µM)	5 (≈ 13.4 µM)	7.5 (≈ 20.1 µM)	3.75 (≈ 10 µM)	2.5 (≈ 6.69 µM)	–	68
CCc1cc(Nc2cc(=O)n(CCCCCCCCCO)c(=O)[nH]2)ccc1C	< 1.25	2.5 (≈ 6.45 µM)	2.5 (≈ 6.45 µM)	20 (≈ 51.6 µM)	2.5 (≈ 6.45 µM)	2.5 (≈ 6.45 µM)	20 (≈ 51.6 µM)	>32	87
CCc1cc(Nc2cc(=O)n(CCCCCO)c(=O)[nH]2)ccc1C	< 1.25	2.5 (≈ 7.54 µM)	2.5 (≈ 7.54 µM)	5 (≈ 15.1 µM)	2.5 (≈ 7.54 µM)	2.5 (≈ 7.54 µM)	5 (≈ 15.1 µM)	11.6	43
CCc1cc(Nc2cc(=O)n(CCCCCN)c(=O)[nH]2)ccc1C.Cl	< 1.25	20	> 20	5	10	> 20	10	–	185
CCc1cc(Nc2cc(=O)n(CCCO)c(=O)[nH]2)ccc1C	< 1.25	2.5 (≈ 8.24 µM)	5 (≈ 16.5 µM)	2.5 (≈ 8.24 µM)	5 (≈ 16.5 µM)	2.5 (≈ 8.24 µM)	5 (≈ 16.5 µM)	5.6	130
CCc1cc(Nc2cc(=O)n(CCOC(C)=O)c(=O)[nH]2)ccc1C	1.25 (≈ 3.77 µM)	5 (≈ 15.1 µM)	5 (≈ 15.1 µM)	5 (≈ 15.1 µM)	3.75 (≈ 11.3 µM)	5 (≈ 15.1 µM)	5 (≈ 15.1 µM)	–	120
CCc1cc(Nc2cc(=O)n(CCCC(O)CO)c(=O)[nH]2)ccc1C (configuration not stated)	–	20 (≈ 57.6 µM)	20 (≈ 57.6 µM)	–	20 (≈ 57.6 µM)	10 (≈ 28.8 µM)	> 20	–	–
CCc1cc(Nc2cc(=O)n(CCOCCOCCO)c(=O)[nH]2)ccc1C	–	10 (≈ 26.5 µM)	10 (≈ 26.5 µM)	–	10 (≈ 26.5 µM)	5 (≈ 13.2 µM)	> 20	–	–
CCc1cc(Nc2cc(=O)n(CC(C)=O)c(=O)[nH]2)ccc1C	–	10 (≈ 33.2 µM)	20 (≈ 66.4 µM)	–	10 (≈ 33.2 µM)	20 (≈ 66.4 µM)	10 (≈ 33.2 µM)	–	–
CCOC(=O)CCCCn1c(=O)cc(Nc2ccc(C)c(CC)c2)[nH]c1=O	–	< 1.25	5 (≈ 13.4 µM)	–	–	2.5 (≈ 6.69 µM)	> 20	>12.2	–
CCc1cc(Nc2cc(=O)n(CC#CCO)c(=O)[nH]2)ccc1C	–	10 (≈ 31.9 µM)	10 (≈ 31.9 µM)	10 (≈ 31.9 µM)	–	10 (≈ 31.9 µM)	10 (≈ 31.9 µM)	–	–
CCc1cc(Nc2cc(=O)n(CCCCCN3CCc4c([nH]c5ccc(OC)cc45)C3)c(=O)[nH]2)ccc1C	–	20 (≈ 38.8 µM)	> 20	–	10 (≈ 19.4 µM)	5 (≈ 9.7 µM)	10 (≈ 19.4 µM)	–	–
CCc1cc(Nc2cc(=O)n(CCCCCN3CC=C(c4ccc(F)cc4)CC3)c(=O)[nH]2)ccc1C	–	7.5 (≈ 15.3 µM)	7.5 (≈ 15.3 µM)	10 (≈ 20.4 µM)	7.5 (≈ 15.3 µM)	5 (≈ 10.2 µM)	7.5 (≈ 15.3 µM)	–	–
CCc1cc(Nc2cc(=O)n(CCO)c(=O)[nH]2)ccc1C	< 1.25	5 (≈ 17.3 µM)	10 (≈ 34.6 µM)	5 (≈ 17.3 µM)	5 (≈ 17.3 µM)	5 (≈ 17.3 µM)	10 (≈ 34.6 µM)	–	–
O=C(O)c1cn(C2CC2)c2cc(N3CCNCC3)c(F)cc2c1=O [CIPROFLOXACIN]	0.078 (≈ 0.235 µM)	5 (≈ 15.1 µM)	–	0.156 (≈ 0.471 µM)	0.078 (≈ 0.235 µM)	20 (≈ 60.4 µM)	> 20	–	–
CCc1cc(Nc2cc(=O)n(CCN3CCN(C(=O)c4ccccc4)CC3)c(=O)[nH]2)ccc1C	–	5 (≈ 10.8 µM)	10 (≈ 21.7 µM)	–	10 (≈ 21.7 µM)	5 (≈ 10.8 µM)	10 (≈ 21.7 µM)	–	–
CCc1cc(Nc2cc(=O)n(CCCCOC(C)=O)c(=O)[nH]2)ccc1C	–	5 (≈ 13.9 µM)	5 (≈ 13.9 µM)	–	–	5 (≈ 13.9 µM)	5 (≈ 13.9 µM)	–	–
